Measurements of several laboratories.
Compare with care: the assays were run in different laboratories.
Target: Tyrosine-protein kinase Fgr (FGR, Homo sapiens, UniProt P09769)

SMILES	observed	mode	technique	tested at	measurement	result
Cc1ccc(NC(=O)c2ccc(C)c(C(F)(F)F)c2)cc1C#Cc1nn(C2CCC(O)CC2)c2ncnc(N)c12 (stereo not drawn)	cell-free assay	–	–	10 µM	remaining signal	2%
CC(C)CC(=O)N1CCc2nc(-c3ccc(Br)cc3)nc(N(C)Cc3ccccc3)c2C1	cell-free assay	–	competition with immobilised ligand	0.1 µM	remaining binding	99%
CC(C)(C)c1nc(-c2cccc(NS(=O)(=O)c3c(F)cccc3F)c2F)c(-c2ccnc(N)n2)s1	enzyme activity	inhibitor	radiometric	1 µM	remaining activity	60%
Cn1c2c(Cl)c(Cl)ccc2c2cc(N)[nH]c(=O)c21	thermal stability	–	DSF	10 µM	ΔTm	0 °C
O=C1CCc2cc(Nc3cc(OC4CCOCC4)c([N+](=O)[O-])cc3Cl)ccc2N1	cell-free assay	–	competition with immobilised ligand	1 µM	remaining binding	100%
Cc1cc(NC(=O)c2cccc3cc(-c4cccc5[nH]nc(N)c45)ccc23)ccc1F	enzyme activity	inhibitor	–	0.1 µM	activity vs control	110%
Cc1ccc(Nc2nccc(N(C)c3ccc4c(C)n(C)nc4c3)n2)cc1S(N)(=O)=O	cell-free assay	–	–	0.5 µM	remaining signal	35.8%
CC(C)(O)[C@H]1CC[C@H](Nc2ccc3ncc(-c4cccc(C(F)(F)F)c4)n3n2)CC1	enzyme activity	inhibitor	–	1 µM	remaining activity	36.8%
CNC(=O)c1cc(Oc2ccc(NC(=O)Nc3ccc(Cl)c(C(F)(F)F)c3)cc2)ccn1	enzyme activity	inhibitor	–	10 µM	inhibition	39%
CNC(=O)c1ccc(Nc2ncc(C(F)(F)F)c(NCc3nccnc3N(C)S(C)(=O)=O)n2)cc1	cell-free assay	–	competition with immobilised ligand	0.1 µM	remaining binding	81%
Cn1c2c(Cl)c(Cl)ccc2c2cc[nH]c(=O)c21	thermal stability	–	DSF	10 µM	ΔTm	-0.4 °C
O=C(O)c1cc(-c2ccc(C3CCNCC3)cc2)c2ccc(-c3ccc(C(F)(F)F)cc3)cc2c1	cell-free assay	–	competition with immobilised ligand	1 µM	remaining binding	100%
Cc1sc(C(=O)NC2COC2)cc1-n1cc(NC(=O)Nc2c(F)cccc2Cl)cn1	enzyme activity	inhibitor	–	10 µM	remaining activity	80.2%
NS(=O)(=O)c1cc(NC(=O)Cc2ccccc2)ccc1Oc1cccc(Cl)c1	cell-free assay	–	competition with immobilised ligand	1 µM	remaining binding	100%
CC/C(=N\NC(=O)NCc1cccc(O)c1)c1ccc(O)c(C)c1O	enzyme activity	inhibitor	–	0.1 µM	inhibition	1.1%
CN(C)C(=O)Cn1cc(-c2nc(C3(c4ccc(-c5cnc(N)nc5)cc4)CC3)no2)cn1	cell-free assay	–	competition with immobilised ligand	1 µM	remaining binding	100%
N#CCCc1ccc2c(c1)-c1[nH]c3ccc([N+](=O)[O-])cc3c1CC(=O)N2	cell-free assay	–	–	0.5 µM	remaining signal	31%
Cn1c2c(Cl)c(Cl)ccc2c2cn[nH]c(=O)c21	thermal stability	–	DSF	10 µM	ΔTm	-0.1 °C
